# Screens deposited in PubChem by several laboratories.
# In the library only some 4.1% were active in any assay of this set; here they are far more common.
# Cl transport mod: modulators of human KCC2 chloride dependent transport | AID 1456 | Q9H2X9 | KCC2 cells, thallium flux FluoZin-2 fluorescence | 2.2% of 190,000 active | B-score of Tl+ flux slope (higher = more flux/activation; lower = inhibition) at 10 µM;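 active means thallium flux slope and its plate-corrected score both differing from the plate sample mean at a set confidence after two filtering rounds, in either direction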;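 further: slope of fluorescence scaled to starting intensity during 10 to 20 s after thallium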
# hERG rescue: compounds protecting human hERG from proarrhythmic drug block; CHO-hERG, FluxOR thallium flux, dofetilide IC70 present; 0.51% of 310,000 active; activation (rescue from dofetilide block), less the hit threshold, % at 10 µM;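 active means activation above the mean of controls blocked by dofetilide plus 5 SD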;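 further: thallium influx through hERG after potassium depolarization seen as dye fluorescence rise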
# KCNK3 block: human KCNK3 channel inhibition, primary screen | 0.84% of 340,000 active | O14649 | B-score at 10 µM | CHO-KCNK3 thallium flux, FluxOR fluorescence; hits give low values | AID 602410;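 active means B-score under library mean minus 4 SD, starting fluorescence ratio at most library mean plus 5 SD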;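 further: more negative B-score means stronger inhibition of thallium flux through KCNK3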
# KCNQ1 act: potentiators or activators of human KCNQ1 potassium channel; CHO-K1 KCNQ1, thallium flux FluxOR fluorescence; hits give high values; AID 2648; B-score at 10 µM; 0.35% of 310,000 active;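 active means fluorescence ratio B-score, a plate-corrected score, at least three library SD, with initial intensity B-score within 5 SD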
# Target sequence (P51787 whole entry, looked up): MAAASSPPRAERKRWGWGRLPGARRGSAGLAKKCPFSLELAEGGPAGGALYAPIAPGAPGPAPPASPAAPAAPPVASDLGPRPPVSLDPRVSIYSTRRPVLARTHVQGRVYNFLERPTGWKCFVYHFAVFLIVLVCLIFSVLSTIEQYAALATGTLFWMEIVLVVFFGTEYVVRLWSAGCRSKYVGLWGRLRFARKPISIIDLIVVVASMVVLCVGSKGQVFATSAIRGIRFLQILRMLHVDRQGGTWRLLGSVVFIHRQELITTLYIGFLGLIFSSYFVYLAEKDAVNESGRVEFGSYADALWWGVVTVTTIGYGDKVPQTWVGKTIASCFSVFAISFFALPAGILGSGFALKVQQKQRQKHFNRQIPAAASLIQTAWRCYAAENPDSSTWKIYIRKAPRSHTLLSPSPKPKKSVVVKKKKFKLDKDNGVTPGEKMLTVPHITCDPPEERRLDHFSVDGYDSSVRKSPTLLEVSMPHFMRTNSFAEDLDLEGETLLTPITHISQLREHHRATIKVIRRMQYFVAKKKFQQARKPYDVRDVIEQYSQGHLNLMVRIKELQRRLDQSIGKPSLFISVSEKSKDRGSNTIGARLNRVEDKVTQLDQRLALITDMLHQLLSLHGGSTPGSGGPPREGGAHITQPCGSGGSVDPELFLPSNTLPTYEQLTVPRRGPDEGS
#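 assay system = KCNQ1-transfected CHO-K1 cells | medium = assay buffer with matched DMSO | probe or stimulus = depolarizing K+/Tl+ stimulus, K2SO4 and Tl2SO4 each 12.5 mM in 5x stock | dosing = single dose | incubation = dye 90 min, compound 20 min, room temperature | detection = kinetic FluxOR fluorescence, 10 s baseline plus 110 s post-stimulus | evaluation = ratio B score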
# KCNK9 inh: inhibitors of human KCNK9 two-pore domain potassium channel. HEK293 KCNK9, FluxOR thallium flux fluorescence; hits give low values. B-score at 10 µM. 1.2% of 310,000 active;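 active means ratio B-score over 3 SD below the library mean, with starting fluorescence within 5 SD of its mean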;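 further: negative B-score means less thallium flux so channel inhibition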
# KCNQ1 inh: inhibitors of human KCNQ1 potassium channel. 1.3% of 310,000 active. AID 2642. B-score at 10 µM. P51787. CHO-K1 KCNQ1, FluxOR thallium flux fluorescence; hits give high values;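 active means compounds whose thallium flux B-score, printed positive for inhibition, exceeds three library SD while starting fluorescence stays within three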;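 further: channel opened by potassium depolarization with thallium stimulus after 20 min compound exposure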
# KCC2 sec1: confirmation of human KCC2 transport modulators | shares compounds with Cl transport mod | HEK293-KCC2, thallium flux, FluoZin2 fluorescence; hits give high values | normalised thallium flux (F/F0 slope) at 10 µM | 15% of 3,700 active;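 active means thallium flux slope above the same plate's solvent-only control mean plus 3 SD; inconclusive means the two replicate wells disagree; inactive means no significant difference from solvent-only control wells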
# KCC2 bumet counter: thallium flux persisting under bumetanide in KCC2 cells, counter-screen secondary assay; shares compounds with Cl transport mod; HEK293-KCC2 + bumetanide/ouabain, thallium flux FluoZin2; hits give high values; normalized thallium flux at 10 µM; 49% of 3,700 active; AID 1714;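 active means thallium entry rate above the same plate's blocked-transporter control wells by more than 3 SD; inconclusive means the two repeat wells disagree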;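 further: raw slope of fluorescence over initial fluorescence between 10 and 20 s after thallium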
# KCC2 sec2: KCC2 (human) modulation, second secondary assay | shares compounds with Cl transport mod | HEK293-KCC2, thallium flux FluoZin2 fluorescence; actives lie on both sides; F/F0 rise rate, 10–20 s post-thallium | normalized thallium flux at 10 µM | 23% of 3,700 active | AID 1715;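 active means thallium flux slope more than 3 SD above or below the plate's solvent-only control mean, mostly below; inconclusive means the two repeat wells disagreed; inactive means no significant shift from solvent-only controls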;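 further: raw slope with 0.1% DMSO as baseline and bumetanide as block control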
# HEK counter1: parental HEK flux effect, counter-screen. shares compounds with Cl transport mod. HEK293 parental cells, thallium flux FluoZin2, ouabain; baseline-ratio fluorescence slope, 10–20 s after thallium. thallium flux rate (normalised fluorescence) at 10 µM. 46% of 3,700 active. AID 1716;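 active means thallium flux rate significantly above the same plate's solvent-only control wells, beyond their mean plus 3 SD; inconclusive means the two replicate wells gave conflicting results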
# KCC2 ouabain: KCC2 (human) modulation, ouabain retest; shares compounds with Cl transport mod; HEK293-KCC2, thallium flux FluoZin2 fluorescence; bidirectional: low = inhibitor, high = activator; raw Tl+ flux slope (below DMSO = inhibition, above = activation) at 10 µM; 48% of 3,700 active; AID 1717;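 active means thallium flux slope beyond 3 SD from same-plate DMSO control mean in most replicates, usually higher, sometimes lower; inconclusive means repeat tests gave conflicting results; inactive means no significant difference from controls in most replicates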;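 further: slope of initial-normalized fluorescence between seconds 10 and 20 after thallium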
# HEK293 Tl flux2: acts in parental HEK cells, second KCC2 counter-screen; thallium flux slope at 10 µM; HEK293 parental, thallium flux FluoZin-2 fluorescence slope; shares compounds with Cl transport mod; 33% of 3,700 active;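 active means thallium flux slope above the same plate's solvent-control mean plus 3 SD in both duplicate wells; inconclusive means duplicate wells that disagreed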;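 further: run without ouabain in cells lacking the KCC2 cotransporter; slope of fluorescence scaled to its starting value between 10 and 20 s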
# KCNQ1 block val: confirmation of human KCNQ1 potassium channel inhibitors. shares compounds with KCNQ1 inh. KCNQ1 cell line, FluxOR thallium flux fluorescence. inhibition, % at 10 µM. 93% of 1,600 active. AID 588353;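 active means primary screen active, with duplicate mean exceeding buffer control mean plus 3 SD of buffer wells, cut at about 28% in these data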;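 further: 0% = buffer control ratio and 100% = XE991 inhibitor control ratio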
# CHO Tl flux: KCNQ1 inhibitor counter-screen hit in parental CHO cells; shares compounds with KCNQ1 inh; parental CHO-K1, FluxOR thallium flux fluorescence ratio; hits give low values; zero means no signal rise above baseline; fluorescence ratio (Tl flux) at 10 µM; 21% of 1,600 active; AID 588366;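 active means mean of duplicate thallium-flux fluorescence ratios in parental host cells more than 5 SD below the buffer control mean, cut at about 0.38 in these data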;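 further: ratio is peak minus minimum fluorescence divided by baseline fluorescence; actives read low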
# KCNQ1 ephys val: human KCNQ1 inhibition validated by electrophysiology. shares compounds with KCNQ1 inh. KCNQ1-CHO cells, automated patch clamp current. calls only at 10 µM. 20% of 490 active. AID 624120;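 active means KCNQ1 current drop exceeding 3 SD of negative control wells, seen in both duplicate runs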;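 further: steady state current during a 2 s step from -80 to +40 mV; negative values mean current inhibition and positive values mean potentiation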
# KCNQ2 spec: KCNQ1 inhibitor that also blocks rat KCNQ2 channel; shares compounds with KCNQ1 inh; KCNQ2 cells, FluxOR thallium flux fluorescence; inhibition, % at 10 µM; 71% of 1,600 active;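 active means mean percent inhibition of the KCNQ2 thallium signal more than 5 SD above the buffer-only control wells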;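 further: KCNQ2 expressed in CHO cells; 0% = buffer control wells and 100% = XE-991 inhibitor control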
# KCNQ1-KCNE1 inh: selectivity of KCNQ1 inhibitors: inhibition of human KCNQ1/KCNE1 channel; shares compounds with KCNQ1 inh; KCNQ1/KCNE1 cells, FluxOR thallium flux fluorescence; inhibition, % at 10 µM; 77% of 1,600 active; AID 652147;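 active means mean percent inhibition of duplicate wells above the buffer-only control mean plus 3 SD of those controls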;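 further: 0% = buffer only wells and 100% = XE-991 inhibitor control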
# * marks the source's active call; other numbers are inactive results; i = inactive; u = inconclusive; x = no result shown.
SMILES,Cl transport mod,hERG rescue,KCNK3 block,KCNQ1 act,KCNK9 inh,KCNQ1 inh,KCC2 sec1,KCC2 bumet counter,KCC2 sec2,HEK counter1,KCC2 ouabain,HEK293 Tl flux2,others
Cc1nonc1NC(=O)CSc1nc(C2CCCCC2)nc2ccccc12,-6.1*,-7,i,i,i,i,u,0.0063,0.031,0.0072,0.015*,0.01,
COc1ccc(S(=O)(=O)N2CCOC23CCN(S(=O)(=O)c2c(C)cc(C)cc2C)CC3)cc1,x,-9,i,i,i,i,x,x,x,x,x,x,
COc1cccc(C(NC(C)=O)c2ccc3cccnc3c2O)c1 (configuration not stated),x,1,i,i,i,i,x,x,x,x,x,x,
COc1ccc(NC2CCCN(C(=O)c3ccc(CSC)o3)C2)cc1OC (configuration not stated),x,-6,i,i,i,i,x,x,x,x,x,x,
Cc1ccc(-c2n[nH]c(=S)n2/N=C/c2ccc(C)o2)cc1,3.7*,-6,i,i,i,6*,u,0.018*,0.032,0.014*,0.026*,0.012,KCNQ1 block val=0;CHO Tl flux=0.52;KCNQ2 spec=i;KCNQ1-KCNE1 inh=i
O=C(c1ccc(S(=O)(=O)Nc2ccccc2)cc1)N1CCCCCCC1,x,-6,i,i,i,i,x,x,x,x,x,x,
Cn1c(O)c(/C=N/NC(=O)c2cc3ccccc3cc2O)c2ccccc21,x,-24,i,i,i,17*,x,x,x,x,x,x,KCNQ1 block val=101*;CHO Tl flux=0.32*;KCNQ2 spec=i;KCNQ1-KCNE1 inh=i
CC(=O)NCCc1nc2cc(NC(=O)COc3cccc(C)c3)ccc2n1C,x,-4,i,i,i,i,x,x,x,x,x,x,
O=[N+]([O-])c1ccc(S(=O)(=O)NN=CCCc2ccccc2)cc1,x,x,i,x,x,x,x,x,x,x,x,x,
O=C(NNC(=S)NC(=O)c1sc2ccccc2c1Cl)c1ccc(Cl)cc1,25*,44*,i,62*,i,i,0.017*,0.053*,u,0.037*,0.052*,0.013*,
